# Measured values taken from ChEMBL document CHEMBL1138890, “Development of N-2,4-pyrimidine-N-phenyl-N'-alkyl ureas as orally active inhibitors of tumor necrosis factor alpha (TNF-alpha) synthesis. Part 2” (Bioorg Med Chem Lett, 2006).
# pIC50: −log10 of the molar value.
# Legend:
# [1] = system: THP-1; test: Inhibition of LPS-stimulated TNFalpha production in human THP1 cells; format: functional, cell-based
# [2] = Metabolism measured as percent loss of compound in Sprague-Dawley rat hepatocytes after 4 hrs; format: ADME, cell-based, Hepatocyte; conditions: read-out: Activity
# How it was run: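 Compound incubated with plated Sprague–Dawley rat hepatocytes for 4 h. Metabolism expressed as percent loss of parent compound.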
# [3] = Solubility in Sprague-Dawley rat; format: ADME, organism-based
# [4] = Half life in Sprague-Dawley rat; format: ADME, organism-based; conditions: in vivo
# [5] = Bioavailability in Sprague-Dawley rat; format: ADME, organism-based; conditions: in vivo
# [6] = Bioavailability in po dosed Sprague-Dawley rat; format: ADME, organism-based; conditions: in vivo
# [7] = system: Rattus norvegicus; test: Reduction in severity of cartilage damage in Sprague-Dawley rat at 25 mg/kg; format: functional; design: scale not given: the % may be the effect or the level left
# How it was run: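 Osteoarthritis was induced in male Sprague–Dawley rats (200–225 g) under anesthesia by injecting 20 µL of 10 mg/mL monosodium iodoacetate into the patellar ligament region of the left knee, flexed 90°. Groups of 15 were dosed BID (about every 12 h) for 7 days with 25 mg/kg compound or vehicle (2.5 mL/kg). On day 22 the left joint was fixed in 10% formalin for 24–48 h and the tibial cartilage surface imaged. Damage severity was compared with vehicle (P < 0.05).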
# [8] = system: THP-1; test: Inhibition of LPS-stimulated TNFalpha production in human THP1 cells at 10 uM; format: functional
Structure (SMILES),pIC50 [1],other results
O=C(NCc1ccccc1Cl)N(c1ccc(F)cc1)c1ccnc(NC2CCOCC2)n1,7.80,
COC[C@H](C)Nc1nccc(N(C(=O)NCc2ccc(Cl)c(Cl)c2)c2ccc(OC)cc2)n1,5.68,
COc1ccc(N(C(=O)NCc2ccccc2Cl)c2ccnc(N[C@@H](C)C(C)(C)O)n2)cc1,8.05,metabolised at 4 h [2]: 32%; solubility [3]: < 10 µg/mL; half-life [4]: 1.9 h; bioavailability [5]: 1.9%
CCNC(=O)N(c1ccc(OCC)cc1)c1ccnc(N[C@@H](C)COC)n1,6.56,
COC[C@H](C)Nc1nccc(N(C(=O)NCc2ccccc2Cl)c2ccc(F)cc2)n1,6.63,
COC[C@H](C)Nc1nccc(N(C(=O)NCc2ccccc2Cl)c2ccc(OC)cc2)n1,6.83,
COC[C@H](C)Nc1nccc(N(C(=O)NCc2ccc(Cl)cc2Cl)c2ccc(OC)cc2)n1,6.21,
CCOc1ccc(N(C(=O)NCc2ccccc2Cl)c2ccnc(N[C@@H](C)COC)n2)cc1,7.25,
COc1ccc(N(C(=O)NCc2ccccc2Cl)c2ccnc(NC(C)C)n2)cc1,7.80,
CN(C)c1nccc(N(C(=O)NCc2ccccc2Cl)c2ccc(F)cc2)n1,,inhibition at 10 µM [8]: 35%
O=C(NCc1ccccc1Cl)N(c1ccc(F)cc1)c1ccnc(Nc2c(F)cccc2F)n1,,inhibition at 10 µM [8]: 25%
CCCCNC(=O)N(c1ccc(OC)cc1)c1ccnc(N[C@@H](C)COC)n1,6.49,
COc1ccc(N(C(=O)NCc2ccccc2C)c2ccnc(N[C@@H](C)C(C)(C)O)n2)cc1,7.43,
COc1ccc(N(C(=O)NCc2ccccc2OC)c2ccnc(N[C@@H](C)C(C)(C)O)n2)cc1,7.82,
CNc1nccc(N(C(=O)NCc2ccccc2Cl)c2ccc(OC)cc2)n1,,inhibition at 10 µM [8]: 3%

# Continued, in another order:
pIC50 [1],Structure (SMILES),other results
7.10,CCNC(=O)N(c1ccc(OC)cc1)c1ccnc(NC(C)C)n1,
5.94,CC(C)Nc1nccc(N(C(=O)NCC2CCN(C(=O)OC(C)(C)C)CC2)c2ccc(F)cc2)n1,
6.56,CC(C)Nc1nccc(N(C(=O)NCCN2CCN(C(=O)OC(C)(C)C)CC2)c2ccc(F)cc2)n1,
6.33,COC[C@H](C)Nc1nccc(N(C(=O)NC2CCCCC2)c2ccc(OC)cc2)n1,
7.52,CC(C)Nc1nccc(N(C(=O)NCc2ccccn2)c2ccc(F)cc2)n1,
6.09,CCNC(=O)N(c1ccc(OC)cc1)c1ccnc(N[C@@H](C)COC)n1,
7.13,CC(C)NC(=O)N(c1ccc(F)cc1)c1ccnc(NC(C)C)n1,
7.55,CCNC(=O)N(c1ccc(OC)cc1)c1ccnc(N[C@@H](C)C(C)(C)O)n1,metabolised at 4 h [2]: 32%; solubility [3]: 240 µg/mL; bioavailability [6]: 15%; Activity [7]: 24%
7.07,CCNC(=O)N(c1ccc(F)cc1)c1ccnc(NC2CCOCC2)n1,metabolised at 4 h [2]: 16%; solubility [3]: 25 µg/mL; half-life [4]: 0.46 h; bioavailability [5]: 13.2%; Activity [7]: 16%
8.40,CC(C)Nc1nccc(N(C(=O)NCc2ccncc2)c2ccc(F)cc2)n1,
7.85,C[C@H](Nc1nccc(N(C(=O)NCc2ccccc2Cl)c2ccc(F)cc2)n1)C(C)(C)O,
7.80,CC(C)Nc1nccc(N(C(=O)NCC2CCNCC2)c2ccc(F)cc2)n1,
6.92,CC(C)Nc1nccc(N(C(=O)NCCN2CCNCC2)c2ccc(F)cc2)n1,
